Rev-erbA mod: modulates human Rev-erb alpha binding to DNA. P20393. Rev-erbα–FITC-DNA binding, fluorescence polarization, 90 min. activity, % at 10 µM. 370,000 tested, 0.79% active. AID 1259318;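 active = activity above about 14%, limit read from the data; passing the limit was not always enough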;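 note: 0% = DMSO wells with 35 nM protein and 100% = DMSO wells with 750 nM protein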
NR2E3 ag-1: agonists of human nuclear receptor NR2E3 | GST-NR2E3/biotin-RetCOR TR-FRET, 1536-well | inhibition of corepressor binding, % at 4.78 µM | 320,000 tested, 0.12% active | AID 2300;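 active = percent inhibition above the cutoff of mean plus 3 SD of all tested compounds, set per screening campaign, cut at about 20% in these data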;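 note: 0% = DMSO wells and 100% = biotin wells as full block of FRET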
Target sequence (Q9Y5X4 whole entry, looked up): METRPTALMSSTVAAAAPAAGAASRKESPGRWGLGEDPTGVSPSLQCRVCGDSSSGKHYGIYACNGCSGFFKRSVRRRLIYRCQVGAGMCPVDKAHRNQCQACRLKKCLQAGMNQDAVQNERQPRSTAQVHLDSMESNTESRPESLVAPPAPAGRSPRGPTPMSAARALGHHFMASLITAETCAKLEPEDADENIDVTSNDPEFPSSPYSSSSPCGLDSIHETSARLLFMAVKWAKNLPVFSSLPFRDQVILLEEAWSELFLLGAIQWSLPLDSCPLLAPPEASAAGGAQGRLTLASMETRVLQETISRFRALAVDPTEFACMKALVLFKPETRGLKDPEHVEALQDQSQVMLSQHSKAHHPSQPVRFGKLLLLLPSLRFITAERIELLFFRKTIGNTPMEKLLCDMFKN
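System: GST-tagged NR2E3 plus biotinylated RetCOR corepressor; Amount: 1.35 nM GST-tagged NR2E3 final; Dosing: single nominal compound dose of 4.8 µM; Schedule: 5 h incubation at 4 °C; Technique: TR-FRET with europium anti-GST and streptavidin-D2, 340 nm excitation; Controls: biotin wells as high control, 0.6% DMSO wells as low control.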
PG9 Ab binder: binds the HIV-1 gp120 antibody PG9; inhibition, % at 6.7 µM; 360,000 tested, 0.43% active; TR-FRET gp120-PG9 antibody binding; in the data active = inhibition above about 8.5%
NR2E3 ag-2: agonists of human NR2E3 nuclear receptor. Q9Y5X4. 360,000 tested, 0.35% active. CHO-S Gal4-NCOR/VP16-NR2E3 two-hybrid, luciferase. inhibition of corepressor binding, % at 3.98 µM;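 active = inhibition above the mean of all tested compounds plus 3 SD, cut at about 70% in these data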;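 note: 0% = DMSO with NR2E3 transfected cells and 100% = cells lacking NR2E3 construct; higher means lower luciferase signal from less NR2E3 corepressor binding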
rCAG RNA binder: r(CAG) repeat RNA binding; 370,000 tested, 1.3% active; TO-PRO-1 dye displacement fluorescence; inhibition, % at 3 µM; AID 651821;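 active = inhibition above the plate cutoff, the mean of all test compounds on that plate plus 3 SD, cut at about 35% in these data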;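 note: 0% = DMSO alone and 100% = 100 µM mitoxantrone as full dye displacement; higher means more dye released from RNA so lower well fluorescence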
rCAG binder conf: r(CAG) RNA repeat binding, confirmation; AID 652065; inhibition, % at 3 µM; 4,300 tested, 70% active; TO-PRO-1 dye displacement fluorescence; shares compounds with rCAG RNA binder;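 active = inhibition above a per-plate cutoff, the mean inhibition of sample wells plus 3 SD, cut at about 35% in these data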;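 note: loss of TO-PRO-1 fluorescence as compound displaces dye from 1x1 AA loop RNA; 0% = DMSO only wells and 100% = 100 µM mitoxantrone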
DNA CAG counter: DNA CAG dye complex inhibition counter-screen; AID 652068; shares compounds with rCAG RNA binder; 4,300 tested, 94% active; inhibition, % at 3 µM; d(CAG) DNA oligo TO-PRO-1 dye displacement, fluorescence;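 active = inhibition above its plate's cutoff, the mean test-well inhibition plus 3 SD, cut at about 4.8% in these data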;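 note: 0% = DNA dye mix with DMSO and 100% = 100 µM mitoxantrone; hits displace the dye from DNA and so lower well fluorescence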
* = called active by the depositor; x = no result shown. A selection: hits, their analogues and other compounds. The true share with any hit is near 2.6%.

SMILES	Rev-erbA mod	NR2E3 ag-1	PG9 Ab binder	NR2E3 ag-2	rCAG RNA binder	rCAG binder conf	DNA CAG counter
O=C(/C=C/c1ccc(Cl)cc1)NC(=S)Nc1ccccc1C(=O)O	0	3	1	-28	35*	33	9.1*
CCCN(CCC)C(=O)CSc1nc2c(sc(=S)n2-c2ccc(OCC)cc2)c(=O)[nH]1	5	0	0	-34	24	x	x
CC(C)(C)C(=O)N1CCN(c2ccnc3cc(Cl)ccc23)CC1	-2	2	4	-33	-7	x	x
CC(=O)c1ccc(NC(=O)c2ccc([N+](=O)[O-])o2)cc1	-1	x	-2	1	1	x	x
CSc1ccc(/C=C/C(=O)NC(=O)c2ccccc2O)cc1	2	-1	1	-20	38*	26	8.7*
O=C(O)CSc1cc(C(=O)c2ccccc2O)cn2c(=O)c3c(-c4ccccc4)csc3nc12	-1	1	-1	-16	53*	90*	74*
COc1ccccc1CNC(=O)CN1C(=O)NC2(CCCc3ccccc32)C1=O (stereo not given)	-2	1	2	-11	3	x	x
O=C(Cc1c(C(=O)O)[nH]c2ccc(Cl)cc12)Nc1ccc2c(c1)OCCO2	-1	2	-1	-10	50*	42*	8.4*
CCOC(=O)/C(C#N)=C1\Nc2ccccc2N=C1N(CC(C)C)CC(C)C	4	-1	-1	41	-1	x	x
CC(=O)c1c(C)oc2ccc(NS(=O)(=O)c3ccc(O)c(C(=O)O)c3)cc12	-4	3	-1	0	19	x	x
c1ccc2c(c1)[nH]c1ccncc12	0	4	-1	11	0	x	x
O=C1C2C3CC4C5C3C1C5C1(SCCS1)C42 (stereo not given)	-5	x	0	-4	4	x	x
COc1ccc(CN2C[C@H](COCc3ccccc3)Oc3cccc(F)c3S2(=O)=O)cc1	-4	x	-3	x	5	x	x
COc1cc(NC(=O)COc2cc(C)cc3oc(=O)cc(C)c23)cc(OC)c1OC	-3	x	1	-1	0	x	x
COC(=O)c1cccc2c([N+](=O)[O-])c(NC(C)=O)cc(C(=O)OC)c12	0	x	1	x	1	x	x
O=C(c1ccc(F)cc1)N1CCN(Cc2ccccc2)CC1	4	-1	2	6	-5	x	x
Cc1ccc2nc(N)[nH]c(=O)c2c1Sc1ccncc1	5	x	x	x	x	x	x
COC(=O)c1sc(-c2ccc(Cl)cc2)cc1NC(=O)CSCC(=O)O	-5	-3	2	2	27	x	x
O=C(COc1ccc2c(c1)oc(=O)c1ccccc12)N[C@@H](Cc1ccccc1)C(=O)O	-3	-1	-1	-19	34	x	x
O=C(O)c1cccc(NC(=O)c2cn(-c3ccccc3)nc2-c2cccc(Br)c2)c1	5	-1	-1	-9	87*	82*	50*
Cc1ccc(OCC(=O)N/N=C\c2ccc(-c3cccc(C(=O)O)c3)o2)c(C)c1	2	-4	-1	-77	46*	42*	11*
CCOc1cc(-c2c(C#N)c(=O)[nH]c3c2c(C)nn3-c2ccc(F)cc2)ccc1O	5	6	0	-33	48*	27	6.6*
Cc1ccc(S(=O)(=O)Nc2ccc(-c3nc4ccc(C)cc4s3)cc2)cc1	4	-5	-1	-21	35*	28	12*
CCCN(CCC)S(=O)(=O)c1ccc(C(=O)NCc2n[nH]c(=S)n2-c2ccc(Cl)c(Cl)c2)cc1	-1	-2	0	14	35*	29	7.0*
Cc1ccc(S(=O)(=O)/N=C2\C=C(NS(=O)(=O)c3ccccc3)C(=O)c3ccccc32)cc1	-6	x	-4	11	40*	84*	51*
